# Source: PubChem (several laboratories)
# The list is not random: actives were taken first. Their share in the collection is about 2.9%.
# NR1D1 modulator = Rev-erb alpha (human) modulation; P20393; AID 1259318; hit rate 0.79% among 370,000; activity, % at 10 µM; Rev-erbα–FITC-DNA binding, fluorescence polarization, 90 min;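 active = activity above about 14%, limit read from the data; passing the limit was not always enough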;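 note: 0% = DMSO wells with 35 nM protein and 100% = DMSO wells with 750 nM protein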
# Target sequence (P20393 whole entry, looked up): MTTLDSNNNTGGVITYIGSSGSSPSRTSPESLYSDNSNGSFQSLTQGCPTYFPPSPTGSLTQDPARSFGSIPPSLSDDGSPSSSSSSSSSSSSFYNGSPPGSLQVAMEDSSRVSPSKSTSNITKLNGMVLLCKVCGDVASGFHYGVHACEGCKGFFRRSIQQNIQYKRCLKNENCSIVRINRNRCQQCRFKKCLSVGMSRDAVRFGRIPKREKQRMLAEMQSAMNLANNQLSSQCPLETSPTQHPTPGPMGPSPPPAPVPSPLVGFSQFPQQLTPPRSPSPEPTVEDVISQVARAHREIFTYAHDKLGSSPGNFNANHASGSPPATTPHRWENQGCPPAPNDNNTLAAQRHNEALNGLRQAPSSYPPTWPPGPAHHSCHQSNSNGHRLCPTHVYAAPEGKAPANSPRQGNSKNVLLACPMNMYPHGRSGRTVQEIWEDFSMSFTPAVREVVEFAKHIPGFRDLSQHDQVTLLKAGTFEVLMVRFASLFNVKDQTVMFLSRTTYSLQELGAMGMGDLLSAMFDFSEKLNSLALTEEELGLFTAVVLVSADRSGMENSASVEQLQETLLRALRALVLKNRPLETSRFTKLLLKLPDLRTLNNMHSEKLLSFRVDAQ
# PG9 Ab binder = small molecules binding HIV-1 gp120 antibody PG9 | TR-FRET gp120-PG9 antibody binding | AID 624416 | inhibition, % at 6.7 µM | hit rate 0.43% among 360,000; in the data active = inhibition above about 8.5%
# MIN6 prolif = MIN6 beta-cell proliferation induction; proliferation, % at 10 µM; MIN6 cells proliferation, ATPlite luminescence, 48 h; cells starved in 0.2% serum; 100% = growth in 10% serum; hit rate 0.29% among 330,000; AID 2380;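 active = compounds whose signal lies at least 3.5 SD above the mean of all wells on their plate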;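 note: 0% = DMSO-treated cells in low-serum medium and 100% = 10% serum control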
# TAG inh = triacylglycerol accumulation inhibition | AID 651582 | H9c2 cells, Nile Red lipid (TAG) fluorescence; cells loaded with 200 µM oleic acid | inhibition, % at 12.5 µM | hit rate 0.66% among 230,000;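 active = pattern-corrected inhibition of lipid staining of at least 50% with the nuclear-stain viability signal not falling by more than 50%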;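 note: 0% = DMSO wells and 100% = triacsin C control wells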
# hiPSC survival = hiPSC single-cell survival enhancement | ATPlite luminescence; 100% = ROCK inhibitor wells, 0% = DMSO | survival enhancement, % at 20 µM | hit rate 0.044% among 360,000 | AID 602274; in the data active = survival enhancement above about 18%;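 note: cells exposed to compounds for 16 hours before the ATP read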
# T cruzi inh = blocks replication of Trypanosoma cruzi. AID 1885. hit rate 1.4% among 300,000. inhibition, % (no concentration beside the values). T. cruzi beta-gal in NIH3T3, luminescence, 90 h;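 active = mean inhibition across valid replicates above about 55%, limit read from the data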;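 note: signal also drops with host cell toxicity which is not excluded here; 0% = plate median of DMSO wells and 100% = zero luminescence signal; higher percent means less beta-gal luminescence so fewer parasites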
#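 Assay system: NIH/3T3 fibroblasts plus reporter T. cruzi. Amount: NIH/3T3 cells, 5,000 per well. Buffer or medium: DMEM, 2% fetal bovine serum. Doses: compound pinned at 50 nL/well, DMSO. Schedule: ≥90 h infection period, 3 h prior cell attachment. Signal: luminescent β-galactosidase signal after 60 min lysis. Read-out: parasite load inhibition, %.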
# PG9 bind confirm = PG9 antibody binding, confirmed. TR-FRET PG9 antibody binding, biochemical. AID 651571. shares compounds with PG9 Ab binder. hit rate 90% among 1,500. inhibition, % at 6.7 µM; in the data active = inhibition above about 9%
# PGV04 Ab binding = PGV04 control antibody binding, counter-screen. shares compounds with PG9 Ab binder. TR-FRET PGV04 antibody-gp120 binding, biochemical. inhibition, % at 6.7 µM. hit rate 95% among 1,500. AID 651604; in the data active = inhibition above about 9.5%
# PG9 binder DR = small molecules binding HIV-1 gp120 antibody PG9; IC50, µM; 95 tested, under 10 active; TR-FRET PG9 antibody-gp120 binding inhibition; shares compounds with PG9 Ab binder; in the data active = IC50 below about 10 µM
# PGV04 DR counter = counter-screen for PG9 binders: binding to control antibody PGV04; IC50, µM; hit rate 20% among 95; shares compounds with PG9 Ab binder; TR-FRET binding to control antibody PGV04
# PG126 DR counter = PG126 binding, dose response counter-screen. shares compounds with PG9 Ab binder. TR-FRET binding to antibody PG126, counterscreen. IC50, µM. hit rate 20% among 95
# Active calls of the source: *; i = inactive; ? = inconclusive; / = not tested or not shown. Cut-off read from the data, not from the text of the source, unless noted: active = IC50 below about 9 µM; inactive = the rest.
SMILES,NR1D1 modulator,PG9 Ab binder,MIN6 prolif,TAG inh,hiPSC survival,T cruzi inh,PG9 bind confirm,PGV04 Ab binding,others
CCN1CCN(Cc2ccc(NC(=O)c3cc(NC(=O)C4=NN(c5ccccc5)C(=O)C4)cc(OC)c3)cc2C(F)(F)F)CC1,4,-2,-6,12,-2,-6,/,/,
CC(=O)Nc1ccc(NC(=O)CN(c2ccc(C34CC5CC(CC(C5)C3)C4)cc2)S(C)(=O)=O)cc1,2,0,0,/,1,53,/,/,
O=C(C1CCN(c2ncnc3c2sc2cccc(F)c23)CC1)N1CCCCC1,-9,/,/,/,/,/,/,/,
COc1cc2nc(SCc3ccc(C(F)(F)F)cc3)n(Cc3cccs3)c(=N)c2cc1OC,5,0,-2,/,4,27,/,/,
Cc1cc2cc(CNC(=O)Cc3ccc([N+](=O)[O-])cc3)ccc2n1C,-6,10*,0,6,-2,-2,13*,21*,
COC(=O)c1cc(Br)c(=O)n(-c2nccs2)c1,6,28*,2,-5,4,5,37*,50*,
O=C(O)c1cc(-c2cccnc2)nc2ccc(Br)cc12,-5,44*,2,-11,3,/,56*,69*,
CN(Cc1ccccc1)C(=O)c1nc2ccccn2c1CNCCn1cccn1,0,-2,-1,/,1,12,/,/,
Cc1cc(Cl)ccc1OC(C)c1nnc(N)s1 (stereo unspecified),-1,10*,-3,/,-2,-5,7,9,
COc1cc2cnc(-c3ccccc3)cc2cc1OC,-4,-3,1,18,-3,/,/,/,
Cc1cccc(CC2S/C(=N/c3cccc(C)n3)NC2=O)c1 (stereo unspecified),16,13*,-1,1,0,3,18*,24*,
O=C(COc1ncnc2cc([N+](=O)[O-])ccc12)N(CCc1ccccc1)Cc1ccccc1,1,16*,0,/,-2,54,26*,41*,
COC(=O)c1sc(NC(=O)CSc2nc3cccnc3n2C2CCCCC2)nc1C,0,-1,-5,1,0,-16,/,/,
Cc1ccccc1Nc1nc(N)nc(CSc2nc3ccccc3c(=O)n2C)n1,22,26*,-2,-11,-1,-8,73*,82*,
C=CCCCCCCCCC(=O)N1CCN(c2cc3c(cc2F)c(=O)c(C(=O)O)cn3CC)CC1,3,-2,-6,/,0,-6,/,/,
COc1ccc(CCNC(=S)NCCc2ccc(OC)c(OC)c2)cc1OC,0,0,-3,7,-2,0,/,/,
Cc1ccc(S(=O)(=O)N(Cc2cc3ccc(C)cc3[nH]c2=O)c2ccccc2)cc1,9,1,-1,-17,2,16,/,/,
COc1cc(/C=N/N2C(=O)CSC2=S)cc(Br)c1O,3,-5,/,-1,0,/,/,/,
COC(=O)c1c(NC(=S)Nc2ccc(C(=O)N3CCOCC3)cc2)sc2c1CCC2,5,10*,-4,7,0,-12,5,6,
CC(C)C(=O)N1CCN(c2ccccc2NC(=S)NC(=O)c2ccco2)CC1,-2,0,-2,13,0,-1,/,/,
Cc1ccc(NC(=O)c2ccc(CSc3nnc(C)s3)cc2)c(C)c1,4,0,-1,/,-1,-11,/,/,
O=C(NCc1ccccn1)C1CCN(S(=O)(=O)N2CCCCC2)CC1,-4,8.6*,-1,/,4,-16,8,11*,
COc1ccc(CNCc2cccn2C)cc1,-2,-1,-1,/,-1,?,/,/,
CCOC(=O)c1nnn2c1nc(SCC(C)=O)c1ccccc12,8,-3,-3,-2,0,-6,/,/,
CC1CCN(C(=O)Cn2cnc3c(cnn3C(C)(C)C)c2=O)CC1,-1,11*,-4,7,0,-8,8,10*,
SMILES,NR1D1 modulator,PG9 Ab binder,MIN6 prolif,TAG inh,hiPSC survival,T cruzi inh,PG9 bind confirm,PGV04 Ab binding,others
O=C(O)CCCC(=O)N1CCN(c2nc(-c3ccccc3Cl)c3cc(Br)ccc3n2)CC1,-4,17*,-3,/,0,7,23*,34*,
O=C(/C=C/c1cn(-c2ccccc2)nc1-c1cccnc1)N1CCCC1,1,-3,/,-13,3,34,/,/,
O=S(=O)(c1ccc(Cl)cc1)N1CCN(c2ncccn2)CC1,5,16*,0,6,-2,0,26*,32*,
C[C@H](CO)N1C[C@H](C)[C@@H](CN(C)Cc2ccccc2)Oc2c(NS(=O)(=O)c3ccc(F)cc3)cccc2C1=O,-5,11*,-2,-23,-2,/,31*,47*,
S=c1[nH]nc(-c2cccc(Br)c2)o1,-6,27*,-3,13,3,1,28*,39*,
COc1cc(NC(=O)c2ccco2)c(OC)cc1NC(=O)CCC(=O)Nc1cc(C)cc(C)c1,-6,0,0,/,-1,-18,/,/,
O=C(CCl)N1CCN(S(=O)(=O)c2ccc3c(c2)CCC3)CC1,12,0,-8,33,0,/,/,/,
CCOc1ccc(NC(=O)COC(=O)c2ccc3c(c2)OCCO3)cc1,4,54*,-1,13,0,/,48*,60*,
O=C1C(=O)N(CCN2CCOCC2)C(c2ccccc2)/C1=C(\O)c1ccc2c(c1)OCCO2 (stereo unspecified),-6,15*,-2,19,0,3,21*,23*,
O=C(O)C1CCN(c2nc(-c3ccccc3)c3cc(Br)ccc3n2)CC1,1,15*,-6,/,0,10,17*,36*,
CC1Cc2ccccc2N1C(=O)CSc1nc2ccccc2n1CC(=O)N1CCOCC1 (stereo unspecified),3,0,-3,/,0,12,/,/,
Cc1onc(-c2ccccc2Cl)c1C(=O)Nc1nnc(-c2ccc(Cl)cc2Cl)s1,-1,15*,-7,12,-1,-9,39*,55*,
Cc1ccc(C(=O)C2=C(O)C(=O)N(CCCN3CCOCC3)C23C(=O)N(C)c2ccccc23)o1 (stereo unspecified),-5,9.1*,-1,/,2,-12,19*,23*,
COc1ccc(NC(=S)N(CCc2c(C)[nH]c3ccc(C)cc23)Cc2cccs2)cc1,0,-1,-6,13,0,21,/,/,
CCn1c(/C=C/c2cc[n+](C)cc2)nc2ccccc21,5,13*,-2,10,0,13,14*,16*,
CCC(C)(C)NC(=S)Nc1ccc(-c2nc3ccc(C)cc3s2)cc1,-5,11*,-6,5,-3,-17,10*,24*,
COC(=O)c1c(C)[nH]c(O)c1C=Nc1ccc(Oc2ccccc2)cc1,1,0,-1,5,0,-28,/,/,
